Measured values reported in paper PMC4000071 (Journal of Toxicologic Pathology, 2014).
Read-outs that look alike come from different tables or passages of the source.

How the values were obtained:
[1] = target: T1, adrenergic α1A receptor (Homo sapiens, UniProt P35348); experiment: secondary pharmacology screens, α1A; type: biochemical; settings: 10 µM
T1 sequence (P35348 1-466): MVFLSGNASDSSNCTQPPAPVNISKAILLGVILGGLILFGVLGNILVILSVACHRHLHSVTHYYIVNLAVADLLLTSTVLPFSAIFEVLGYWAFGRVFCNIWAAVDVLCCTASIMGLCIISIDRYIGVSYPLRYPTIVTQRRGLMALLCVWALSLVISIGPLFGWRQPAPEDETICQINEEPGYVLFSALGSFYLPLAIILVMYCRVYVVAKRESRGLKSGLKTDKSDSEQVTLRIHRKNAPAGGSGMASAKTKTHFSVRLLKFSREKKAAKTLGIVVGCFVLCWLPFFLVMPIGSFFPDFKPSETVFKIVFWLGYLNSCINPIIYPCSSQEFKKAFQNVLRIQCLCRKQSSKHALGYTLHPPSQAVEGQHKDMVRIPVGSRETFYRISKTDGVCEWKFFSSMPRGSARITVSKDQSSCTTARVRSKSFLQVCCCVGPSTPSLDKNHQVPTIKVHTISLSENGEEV

[2] = target: T2, adrenergic α1B receptor (Homo sapiens, UniProt P35368); experiment: secondary pharmacology screens, α1B; type: biochemical; settings: 10 µM
T2 sequence (P35368 1-520): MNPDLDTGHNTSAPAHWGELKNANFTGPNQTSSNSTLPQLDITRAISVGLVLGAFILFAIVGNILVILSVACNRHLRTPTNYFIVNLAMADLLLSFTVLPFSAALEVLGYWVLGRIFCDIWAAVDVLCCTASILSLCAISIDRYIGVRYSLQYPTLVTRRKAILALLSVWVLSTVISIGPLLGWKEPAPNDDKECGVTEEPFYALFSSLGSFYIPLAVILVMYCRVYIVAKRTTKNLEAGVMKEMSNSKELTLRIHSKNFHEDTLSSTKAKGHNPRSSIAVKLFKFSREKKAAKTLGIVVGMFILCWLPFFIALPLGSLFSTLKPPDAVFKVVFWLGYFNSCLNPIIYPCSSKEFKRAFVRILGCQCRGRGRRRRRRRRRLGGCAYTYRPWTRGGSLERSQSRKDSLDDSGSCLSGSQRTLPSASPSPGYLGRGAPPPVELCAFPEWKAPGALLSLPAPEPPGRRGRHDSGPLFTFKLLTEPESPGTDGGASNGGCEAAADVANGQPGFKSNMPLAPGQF

[3] = dog pharmacokinetics; type: in vivo
[4] = test system: phospholipidosis (PLD); experiment: in vitro PLD screen; type: cell-based; settings: read-out: EC50 (phospholipogenic, in vitro); in vitro PLD screen; unpublished data
[5] = test system: mitochondrial oxidative phosphorylation; experiment: mitochondrial oxidative phosphorylation inhibition; type: biochemical; settings: unpublished data
[6] = test system: rat; experiment: 14-day rat study; type: in vivo; settings: 14-day study, unpublished data
[7] = 3-month toxicity study, toxicokinetics; type: in vivo, beagle dogs; settings: 30 mg/kg/day
In short: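 Dogs received 7, 15 or 30 mg/kg/day by oral gavage for 3 months. Serial blood was drawn on Days 1, 23, 56 and 91, pre-dose and from 0.5 to 24 h post-dose. One decedent was sampled on Day 86 before euthanasia. Plasma drug was measured and tmax, Cmax, AUC and t1/2 were derived.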

[8] = test system: beagle dogs; experiment: 1-month toxicity study, in-life, clinical pathology and pathology; type: in vivo; settings: dog
[9] = test system: beagle dogs; experiment: 1-month; type: in vivo
[10] = test system: dogs; experiment: cardiovascular telemetry study in dogs; type: in vivo; settings: dog
[11] = test system: rat; experiment: rat 1- and 3-month repeat dose toxicity; type: in vivo
[12] = rat systemic and brain exposure; type: in vivo; settings: 25 mg/kg/day (NOEL for neuropathology), unpublished results
[13] = target: human 5-hydroxytryptamine 1B (serotonin, or 5-HT1B) receptor; settings: antagonist; cited from earlier work
[14] = test system: brain 5-HT1B receptors; settings: non-human primates; cited from earlier work
[15] = test system: brain 5-HT1B receptors; settings: cited from earlier work
[16] = cited from earlier work
[17] = test system: p-glycoprotein; settings: cited from earlier work
[18] = 1-month, 47 mg/kg/day, 4 affected dogs
[19] = 1-month, 47 mg/kg/day, Week 2 until end of dosing

COc1cc2c(c(N3CCN(C)CC3)c1)O[C@@H](C(=O)Nc1ccc(N3CCOCC3)cc1)CC2 [AZD3783, (2R)-6-methoxy-8-(4-methylpiperazin-1-yl)-N-(4-morpholin-4-ylphenyl) chromane-2-carboxamide]
activity at adrenergic α1A receptor [1]: antagonist | activity at adrenergic α1B receptor [2]: antagonist | steady state volume of distribution [3]: 4.3 L/kg | plasma clearance ([3]; after IV dosing): 18 mL/min/kg | F (oral) ([3]; oral dosing): 58% | EC50 [4]: 164 µM | inhibition of mitochondrial oxidative phosphorylation [5]: not a direct inhibitor | PLD in tissues [6]: dose-dependent PLD in a limited number of tissues | plasma concentration ([7]; decedent female, prior to euthanasia on Day 86): 17 µM | exposure relative to predicted therapeutic exposure ([7]; dog, 3-month study): 350 fold | ECG ([8]; 1-month): no treatment-related effect on ECG | pathological findings in spinal cord or any CNS tissues ([8]; 1-month, 2.3 mg/kg/day): no pathological findings | pathological findings in spinal cord or any CNS tissues ([8]; 1-month, 14 mg/kg/day): no pathological findings | dogs with mild to marked increases in liver enzymes (incidence) ([8]; 1-month, 47 mg/kg/day): 4 of 12 | electron microscopy of liver and gallbladder ([8]; 1-month, 47 mg/kg/day): lamellar bodies consistent with PLD | liver microscopic findings ([8]; 1-month, 47 mg/kg/day): inflammatory cell infiltration, degenerative and necrotic changes in the centrilobular region and moderate pigments in histiocytes | lymphoid tissues microscopic findings ([8]; 1-month, 47 mg/kg/day): increased incidence and severity of lymphocytolysis | ALT increase in affected dogs [8, 18]: up to 17 fold vs. pretest | Aspartate aminotransferase (AST) increase in affected dogs [8, 18]: up to 7 fold vs. pretest | GLDH increase in affected dogs [8, 18]: up to 37 fold vs. pretest | alanine aminotransferase (ALT) group mean elevation [8, 19]: approximately 3 fold | glutamate dehydrogenase (GLDH) group mean elevation [8, 19]: ~7 fold | mortality ([8]; 1-month, 2.3, 14, 47 mg/kg/day): All animals survived to scheduled necropsy | ophthalmology observations ([8]; 1-month, all doses): No treatment-related observations were seen in the eyes of any dog | platelet counts increase ([8]; 1-month, females, 47 mg/kg/day): 24–52% | platelet counts increase ([8]; 1-month, males, 47 mg/kg/day): 10–15% | pathological findings in spinal cord or any CNS tissues ([8]; recovery animals previously dosed at 47 mg/kg/day): no pathological findings | brain microscopic findings ([9]; 2.3 mg/kg/day, 4 weeks): No treatment-related microscopic change in the brain | brain microscopic findings, other three dogs ([9]; 47 mg/kg/day, 4 weeks): minimal to moderate foamy cytoplasmic vacuolation of neurons | mortality ([9]; a male in the 47 mg/kg/day group, severe clinical signs): euthanized on Day 20 | brain microscopic findings, decedant ([9]; male, 47 mg/kg/day, euthanized Day 20): neuronal degeneration and necrosis microscopically, accompanied by minimal gliosis in the medulla oblongata | brain microscopic findings ([9]; two dogs, 14 mg/kg/day, 4 weeks): minimal granular, yellowish pigmentation in the cytoplasm of neurons in the medulla oblongata | cardiovascular effect (telemetry) ([10]; 14 mg/kg/day): no effect | cardiovascular effect (telemetry) ([10]; 47 mg/kg): modest tachycarda with decrease in blood pressure | PLD [11]: caused generalized PLD | nervous tissue pathology ([11]; 1 month, 126 mg/kg/day): minimal neuronal vacuolation in the DRG and brain stem | nervous tissue pathology (DRG, brain stem, spinal cord) ([11]; 3 months, 100 mg/kg/day, unpublished results): minimal to slight neuronal vacuolation with eosinophilic deposits | AUC [12]: 84 µM·h | Ki [13]: 0.0125 µM | binding to brain 5-HT1B receptors (PET) [14]: bind dose-dependently | binding to brain 5-HT1B receptors (PET) ([15]; human subjects): bind dose-dependently | receptor occupancy in brain region ([15]; man, 5 mg dose): 50% | blood brain barrier crossing [16]: readily crosses the blood brain barrier | p-glycoprotein substrate [17]: not likely to be a p-glycoprotein substrate
